Converted amounts (≈) assume the structure as drawn. The source made the active and inactive calls. The calls are words filed in the database; no cut-off is given here.
Tests used:
Vero = experiment: Cytotoxicity against African green monkey Vero cells; assay type: cell-based; settings: Chlorocebus sabaeus
[1] = Kinetic solubility of the compound in water up to 250 uM by laser nephelometry; assay type: physicochemical; settings: read-out: Kinetic_solubility
Method in brief: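 Measured in water after dilution from a DMSO solution of compound.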

[2] = Intrinsic clearance in CD-1 mouse liver microsomes at 0.5 uM after 30 mins in presence of NADPH by UPLC-MS/MS analysis; assay type: ADME, microsome; settings: 0.5 h
[3] = target: Sterol 14-alpha demethylase (Trypanosoma cruzi (strain CL Brener)) (UniProt Q7Z1V1); experiment: (§1) Inhibition of Trypanosoma cruzi CYP51
Chain of Sterol 14-alpha demethylase (Trypanosoma cruzi (strain CL Brener)) (Q7Z1V1 whole entry, looked up): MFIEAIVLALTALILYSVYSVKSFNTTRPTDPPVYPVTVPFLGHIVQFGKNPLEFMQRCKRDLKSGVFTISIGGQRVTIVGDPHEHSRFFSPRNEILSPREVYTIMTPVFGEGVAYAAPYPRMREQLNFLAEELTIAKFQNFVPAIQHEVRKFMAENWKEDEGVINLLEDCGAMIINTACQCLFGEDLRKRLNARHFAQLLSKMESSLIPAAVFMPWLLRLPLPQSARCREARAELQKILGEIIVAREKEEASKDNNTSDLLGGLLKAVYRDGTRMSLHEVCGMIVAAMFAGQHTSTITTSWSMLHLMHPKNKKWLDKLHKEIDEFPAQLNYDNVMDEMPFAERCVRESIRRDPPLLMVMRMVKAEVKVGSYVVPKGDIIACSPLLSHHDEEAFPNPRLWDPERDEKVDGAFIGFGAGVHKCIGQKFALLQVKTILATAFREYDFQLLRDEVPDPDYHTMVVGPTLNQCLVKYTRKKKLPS

[4] = Selectivity ratio of pEC50 for African green monkey Vero cells to pEC50 for Trypanosoma cruzi amastigote forms infected in African green monkey Vero cells; assay type: toxicity
Method in brief: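 Ratio of Vero pEC50 to T. cruzi intracellular amastigote pEC50, with both values from the Vero-cell amastigote culture format.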

Trypanosoma cruzi = experiment: Antitrypanosomal activity against Trypanosoma cruzi amastigote forms infected in African green monkey Vero cells; assay type: functional, organism-based
Method in brief: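 T. cruzi amastigotes cultured intracellularly in Vero host cells. EC50 determined from concentration-response, reported as pEC50. Mean of two determinations ± range, or of three or more ± standard deviation, depending on the series.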

[5] = target: Voltage-gated inwardly rectifying potassium channel KCNH2 (Homo sapiens, UniProt Q12809); experiment: Inhibition of human ERG
Chain of Voltage-gated inwardly rectifying potassium channel KCNH2 (Q12809 whole entry): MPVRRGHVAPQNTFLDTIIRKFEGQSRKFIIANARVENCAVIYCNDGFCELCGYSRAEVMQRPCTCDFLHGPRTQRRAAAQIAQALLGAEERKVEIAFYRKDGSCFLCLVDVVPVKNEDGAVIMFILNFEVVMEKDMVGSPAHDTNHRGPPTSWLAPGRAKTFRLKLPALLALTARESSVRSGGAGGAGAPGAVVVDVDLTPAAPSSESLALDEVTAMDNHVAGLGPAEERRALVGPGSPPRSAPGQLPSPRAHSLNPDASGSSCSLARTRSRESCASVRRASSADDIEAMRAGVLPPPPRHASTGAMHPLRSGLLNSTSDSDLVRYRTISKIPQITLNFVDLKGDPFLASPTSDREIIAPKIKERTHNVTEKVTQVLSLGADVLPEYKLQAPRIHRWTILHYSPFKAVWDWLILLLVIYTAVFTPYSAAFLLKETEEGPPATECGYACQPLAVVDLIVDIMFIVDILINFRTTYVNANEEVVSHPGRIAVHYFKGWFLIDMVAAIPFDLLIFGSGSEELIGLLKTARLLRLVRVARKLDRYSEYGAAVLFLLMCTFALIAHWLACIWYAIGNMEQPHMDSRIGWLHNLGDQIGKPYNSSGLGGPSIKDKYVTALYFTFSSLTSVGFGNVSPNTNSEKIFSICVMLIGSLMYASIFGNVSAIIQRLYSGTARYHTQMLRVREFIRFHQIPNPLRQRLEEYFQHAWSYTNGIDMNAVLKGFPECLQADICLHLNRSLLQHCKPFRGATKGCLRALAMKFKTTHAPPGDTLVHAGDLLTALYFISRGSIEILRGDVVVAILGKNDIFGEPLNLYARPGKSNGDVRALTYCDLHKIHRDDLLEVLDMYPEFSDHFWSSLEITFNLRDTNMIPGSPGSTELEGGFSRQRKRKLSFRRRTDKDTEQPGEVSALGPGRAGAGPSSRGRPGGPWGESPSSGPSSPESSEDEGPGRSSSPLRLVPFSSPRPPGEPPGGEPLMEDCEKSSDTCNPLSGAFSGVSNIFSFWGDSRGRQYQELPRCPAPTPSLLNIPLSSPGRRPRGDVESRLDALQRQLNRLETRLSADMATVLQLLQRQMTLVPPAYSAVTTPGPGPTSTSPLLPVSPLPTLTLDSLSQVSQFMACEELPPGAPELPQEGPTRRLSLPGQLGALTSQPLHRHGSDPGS

[6] = target: Sterol 14-alpha demethylase (Trypanosoma cruzi (strain CL Brener), UniProt Q7Z1V1); experiment: as §1
Chain of Sterol 14-alpha demethylase (Q7Z1V1 whole entry): as the sequence (Q7Z1V1 whole entry, looked up) above

Aurora kinase B = Aurora kinase B (Homo sapiens, UniProt Q96GD4); experiment: Inhibition of aurora B (unknown origin)
Chain of Aurora kinase B (Q96GD4 whole entry): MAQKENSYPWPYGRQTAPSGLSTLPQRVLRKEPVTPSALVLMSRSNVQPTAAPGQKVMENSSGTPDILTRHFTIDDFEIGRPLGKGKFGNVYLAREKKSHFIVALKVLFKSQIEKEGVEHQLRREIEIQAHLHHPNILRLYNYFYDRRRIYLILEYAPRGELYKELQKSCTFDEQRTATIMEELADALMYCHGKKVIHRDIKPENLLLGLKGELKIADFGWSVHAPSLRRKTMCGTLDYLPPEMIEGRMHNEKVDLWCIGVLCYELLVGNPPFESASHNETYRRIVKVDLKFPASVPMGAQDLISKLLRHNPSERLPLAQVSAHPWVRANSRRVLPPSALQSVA

Cannabinoid receptor 1 = Cannabinoid receptor 1 (Homo sapiens, UniProt P21554); experiment: Inhibition of CB1 (unknown origin)
Chain of Cannabinoid receptor 1 (P21554 whole entry): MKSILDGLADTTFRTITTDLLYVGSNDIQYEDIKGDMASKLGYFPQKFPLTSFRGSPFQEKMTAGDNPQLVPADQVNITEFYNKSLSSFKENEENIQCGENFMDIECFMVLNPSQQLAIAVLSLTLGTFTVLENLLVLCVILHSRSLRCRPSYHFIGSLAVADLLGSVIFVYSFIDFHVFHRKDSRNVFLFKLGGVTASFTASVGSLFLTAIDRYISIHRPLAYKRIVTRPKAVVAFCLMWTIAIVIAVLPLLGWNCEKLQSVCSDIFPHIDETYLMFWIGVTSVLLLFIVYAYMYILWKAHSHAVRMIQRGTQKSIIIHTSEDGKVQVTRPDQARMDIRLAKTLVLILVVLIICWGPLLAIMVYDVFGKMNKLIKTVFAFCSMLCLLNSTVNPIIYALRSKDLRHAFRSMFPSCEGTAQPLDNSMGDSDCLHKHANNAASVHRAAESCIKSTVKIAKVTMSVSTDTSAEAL

| SMILES | EC50 (Vero) [µM] | solubility kinetic [1] [µM] | CLH [2] [mL/min/g] | inhibition [3] | selectivity ratio [4] | EC50 (Trypanosoma cruzi) [µM] | IC50 [5] [µM] | IC50 [6] [µM] | IC50 (Aurora kinase B) [µM] | IC50 (Cannabinoid receptor 1) [µM] |
| --- | --- | --- | --- | --- | --- | --- | --- | --- | --- | --- |
| Cc1cc(N(C)C)nc(NCc2ccccc2)n1 | > 50.1 | > 250 | 28 | inactive | > 16 |  |  |  |  |  |
| Cc1cc(N(C)C)nc(N[C@H](C)c2ccccc2)n1 | > 50.1 | > 250 | 11 |  | > 40 | 1.26 |  |  |  |  |
| Cc1cc(N(C)C)nc(NCc2ccc(Cl)cc2)n1 | 25.1 | > 250 | 12 |  | 25 | 1 |  |  |  |  |
| COc1cc(Nc2nc(C)cc(N(C)C)n2)ccc1F |  | > 250 | 17 | inactive | 80 | 0.398 | 5.01 |  |  |  |
| COc1cc(Nc2nc(C)cc(N3CCCC3)n2)ccc1F |  | 220 (≈ 66.5 µg/mL) | 14 |  | 63 |  |  |  |  |  |
| Cc1cc(N(C)C)nc(NCC2CCOCC2)n1 | > 50.1 | > 250 | 3.8 |  | > 3 | 15.8 |  |  |  |  |
| COc1cc(Nc2nc(C(=O)N3CCCC3)cc(N(C)C)n2)ccc1F | > 50.1 | > 250 | 3.4 |  | > 1.6 |  |  |  |  |  |
| Cc1cc(N(C)C)nc(NC2CCN(C(=O)Cc3ccc(F)cc3F)CC2)n1 | > 50.1 |  |  |  | > 16 |  |  |  |  |  |
| Cc1cc(N(C)C)nc(Nc2ccc(C(=O)N3CCCCC3)cc2)n1 | > 50.1 |  |  |  | > 25 |  |  |  |  |  |
| COc1cc(Nc2nc(N(C)C)cc(C(F)(F)F)n2)ccc1F | > 50.1 | 110 (≈ 36.3 µg/mL) |  |  | > 2 | 25.1 |  |  |  |  |
| COc1cccc(Nc2nc(C)cc(N(C)C)n2)c1 | > 50.1 | > 250 | 15 |  | > 63 | 0.794 |  |  |  |  |
| Cc1cc(Nc2ccc(F)cc2)nc(NCc2ccccc2)n1 | 7.94 | > 250 | 10 |  | 20 | 0.398 |  |  |  |  |
| COc1cc(Nc2cc(C)nc(NCc3ccccc3)n2)ccc1F | 5.01 | 180 (≈ 60.9 µg/mL) | 10 |  | 63 |  |  |  |  |  |
| COc1ccccc1NC(=O)c1ccc(Nc2nc(C)cc(N(C)C)n2)cc1 | 0.631 |  |  |  | 1.3 | 0.794 |  |  |  |  |
| Cc1cc(N(C)C)nc(Nc2ccc3c(c2)OCO3)n1 | > 50.1 | > 250 | 14 |  | > 40 | 1.26 |  |  |  |  |
| COc1cc(Nc2nccc(N(C)C)n2)ccc1F | > 50.1 | 160 (≈ 42 µg/mL) | 29 |  | > 13 | 3.98 |  |  |  |  |
| Cc1cc(N(C)C)nc(Nc2ccc(C(=O)NCc3ccccc3)cc2)n1 | 5.01 |  |  |  | 4 | 1.26 |  |  |  |  |
| COc1cc(Nc2nc(C)cc(N3CCCCC3)n2)ccc1F | 15.8 | 160 (≈ 50.6 µg/mL) | 17 |  | 16 | 1 |  |  |  |  |
| COc1cc(Nc2nc(C)cc(NCc3ccccc3)n2)ccc1F | 5.01 | > 250 | 8 |  | 6.3 | 0.794 |  |  |  |  |
| COc1cc(Nc2nc(C)cc(N3CCC(F)(F)C3)n2)ccc1F |  | > 250 | 35 |  | 4 | 7.94 |  |  |  |  |
| COc1cccc(Nc2cc(C)nc(NCc3ccccc3)n2)c1 | 7.94 | > 250 | 20 |  | 40 | 0.2 |  |  |  |  |
| Cc1cc(N(C)C)nc(N[C@H]2CC[C@H](NC(=O)c3ccccc3)CC2)n1 | > 50.1 | > 250 |  |  | > 40 | 1.26 |  |  |  |  |
| CCOC1CCCN(c2cc(C)nc(Nc3ccc(F)c(OC)c3)n2)C1 (centres undefined) | 25.1 | > 250 | 35 |  | 16 | 1.58 |  |  |  |  |
| COc1cc(Nc2nc(C(C)C)cc(N(C)C)n2)ccc1F | > 50.1 | 170 (≈ 51.7 µg/mL) | 50 |  | > 25 |  |  |  |  |  |
| COc1cc(Nc2nc(C)cc(N3CCCC(C#N)C3)n2)ccc1F (centres undefined) |  | 219 (≈ 74.8 µg/mL) |  |  | 5 | 7.94 |  |  |  |  |
| COc1cc(Nc2nc(CO)cc(N(C)C)n2)ccc1F | > 50.1 | > 250 | 35 |  | > 6 | 7.94 |  |  |  |  |
| COc1ccc(Nc2nc(C)cc(N(C)C)n2)cc1 | > 50.1 | > 250 | 10 |  | > 32 | 1.58 |  |  |  |  |
| COc1cc(OC)cc(C(=O)Nc2ccc(Nc3nc(C)cc(N(C)C)n3)cc2)c1 |  | 20 (≈ 8.15 µg/mL) | 0.7 |  | 40 | 0.158 |  | > 10 |  |  |
| COc1cc(OC)cc(C(=O)N[C@H]2CC[C@H](Nc3nc(C)cc(N(C)C)n3)CC2)c1 |  | > 250 | 4.2 | inactive | 100 | 0.398 | 3.98 |  | 0.0398 | 0.0631 |
| COc1cc(Nc2nc(C)cc(N3CCOCC3)n2)ccc1F | > 50.1 | > 250 | 18 |  | > 6 | 7.94 |  |  |  |  |
